Experimental data taken from ChEMBL document CHEMBL4602651, “Development of selective mono or dual PROTAC degrader probe of CDK isoforms” (Eur J Med Chem, 2020).
The source made the active and inactive calls. The calls are words filed in the database; no cut-off is given here.

Tests used:
[1] = target: Protein cereblon/Cyclin-dependent kinase 2 (Homo sapiens) (UniProt P24941+Q96SW2); experiment: Protac activity at CRBN/CDK2 in AR-negative human PC3 cells assessed as induction of CDK2 protein degradation at 50 nM after 12 hrs by Western blot analysis; assay type: cell-based; conditions: PC-3
In short: (§1)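 PC-3 cells (5 × 10^5 per well) treated 12 h at single concentrations (50 nM, 500 nM, 1, 5 or 30 µM). RIPA lysates (50 µg) run on 10% SDS-PAGE and immunoblotted for CDK2, CDK5, CDK9 with β-tubulin loading control, then detected by chemiluminescence. Band intensities quantified densitometrically.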

[2] = target: Protein cereblon/Cyclin-dependent kinase 9 (Homo sapiens) (UniProt P50750+Q96SW2); experiment: Protac activity at CRBN/CDK9 in AR-negative human PC3 cells assessed as induction of CDK9 protein degradation at 50 nM after 12 hrs by Western blot analysis; assay type: cell-based; conditions: PC-3
In short: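 PC-3 cells (DMEM/F12 1:1, 10% FBS, 1% pen/strep, 37 °C, 5% CO2) plated at 5 × 10^5 per well, exposed to compound for 12 h. RIPA lysates with protease inhibitors; 50 µg total protein run on 10% SDS-PAGE, transferred to PVDF, blocked in 5% milk/TBS-T. Probed with anti-CDK9 (1/1000), β-tubulin loading control, HRP secondary, chemiluminescence; bands scored as degradation detected or not.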

[3] = target: T1, Protein cereblon/Cyclin-dependent kinase 2/Cyclin-dependent kinase 9 (Homo sapiens, UniProt P24941+P50750+Q96SW2); experiment: Protac activity at CRBN/CDK2/CDK9 in AR-negative human PC3 cells assessed as CDK2 degradation at 250 nM preincubated with FN-1501 for 2 hrs and measured after 8 hrs by Western blot analysis; assay type: cell-based; conditions: PC-3
In short: (§2)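 PC-3 cells pretreated 2 h with 5 µM DMSO, FN-1501, pomalidomide or MG-132, then exposed to degrader at 250 nM for 8 h. Lysates probed for CDK2 and CDK9, β-tubulin as loading control. 50 µg protein per lane, 10% SDS-PAGE, chemiluminescent detection.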

CDK9/cyclin T1 = CDK9/cyclin T1 (Homo sapiens, UniProt P50750); experiment: Inhibition of tracer K10 binding to NanoLuc-CDK9/Cyclin T1 (unknown origin) expressed in human HEK293 cells after 1 hr in presence of ATP by NanoBRET assay; assay type: cell-based
In short: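 Cell-based target engagement run by a contract lab. HEK293 cells pretreated with NanoBRET Tracer K-10, then exposed to compound for 1 h with 10 µM ATP, and BRET signal read. 10-point, 3-fold dilutions from 1 µM. Staurosporine reference used 4-fold dilutions from 20 µM. IC50 from sigmoidal dose-response fit.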

[4] = target: T1, Protein cereblon/Cyclin-dependent kinase 2/Cyclin-dependent kinase 9; experiment: Protac activity at CRBN/CDK2/CDK9 in human HCT116 cells assessed as CDK2 degradation at 0.25 to 10 uM after 12 hrs by Westernblot analysis; assay type: cell-based; conditions: HCT-116
In short: (§3)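 22Rv1, HCT-116 (RPMI 1640, 10% FBS) and MCF-7 cells treated with degrader at indicated concentrations for 12 h. CDK2 and CDK9 blotted with β-tubulin loading control.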

PC-3 [5] = experiment: Induction of cell cycle arrest in human PC3 cells assessed as accumulation at G0/G1 phase at 250 nM after 48 hrs by propidium iodide staining based flow cytometry (reference value: 59.80%); assay type: functional
PC-3 [6] = experiment: Induction of cell cycle arrest in human PC3 cells assessed as accumulation at G2/M phase at 250 nM after 48 hrs by propidium iodide staining based flow cytometry (reference value: 22.24%); assay type: functional
PC-3 [7] = experiment: Induction of cell cycle arrest in human PC3 cells assessed as accumulation at S phase at 1 uM after 48 hrs by propidium iodide staining based flow cytometry (reference value: 17.96%); assay type: functional
PC-3 [8] = experiment: Induction of cell cycle arrest in human PC3 cells assessed as accumulation at G0/G1 phase at 3 uM after 48 hrs by propidium iodide staining based flow cytometry (reference value: 59.80%); assay type: functional
PC-3 [9] = experiment: Induction of cell cycle arrest in human PC3 cells assessed as accumulation at G2/M phase at 3 uM after 48 hrs by propidium iodide staining based flow cytometry (reference value: 22.24%); assay type: functional
[10] = target: T1, Protein cereblon/Cyclin-dependent kinase 2/Cyclin-dependent kinase 9; experiment: Protac activity at CRBN/CDK2/CDK9 in AR-negative human PC3 cells assessed as reduction in Mcl-1 protein expression at 500 nM measured after 2 to 24 hrs by Western blot analysis; assay type: cell-based; conditions: PC-3
In short: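 PC-3 cells treated with 500 nM degrader for varying times. Lysates blotted for CDK2, CDK4, CDK6, CDK9, c-Myc and Mcl-1, each at 1/1000 primary antibody, with β-tubulin reference and chemiluminescent detection.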

[11] = target: T1, Protein cereblon/Cyclin-dependent kinase 2/Cyclin-dependent kinase 9; experiment: Protac activity at CRBN/CDK2/CDK9 in AR-negative human PC3 cells assessed as CDK9 degradation at 250 nM preincubated with pomalidomide for 2 hrs and measured after 8 hrs by Western blot analysis; assay type: cell-based; conditions: PC-3; in short: as §2
[12] = target: T1, Protein cereblon/Cyclin-dependent kinase 2/Cyclin-dependent kinase 9; experiment: Protac activity at CRBN/CDK2/CDK9 in AR-negative human PC3 cells assessed as CDK9 degradation at 250 nM preincubated with FN-1501 for 2 hrs and measured after 8 hrs by Western blot analysis; assay type: cell-based; conditions: PC-3; in short: as §2
[13] = target: T1, Protein cereblon/Cyclin-dependent kinase 2/Cyclin-dependent kinase 9; experiment: Protac activity at CRBN/CDK2/CDK9 in human HCT116 cells assessed as CDK9 degradation at 0.25 to 10 uM after 12 hrs by Westernblot analysis; assay type: cell-based; conditions: HCT-116; in short: as §3
[14] = target: T1, Protein cereblon/Cyclin-dependent kinase 2/Cyclin-dependent kinase 9; experiment: Protac activity at CRBN/CDK2/CDK9 in AR-negative human PC3 cells assessed as induction of CDK9 protein degradation at 1 uM after 12 hrs by Western blot analysis; assay type: cell-based; conditions: PC-3; in short: as §1
[15] = target: T1, Protein cereblon/Cyclin-dependent kinase 2/Cyclin-dependent kinase 9; experiment: Protac activity at CRBN/CDK2/CDK9 in AR-negative human PC3 cells assessed as induction of CDK9 protein degradation at 30 uM after 12 hrs by Western blot analysis; assay type: cell-based; conditions: PC-3; in short: as §1

Sequence of CDK9/cyclin T1 (O60563 whole entry): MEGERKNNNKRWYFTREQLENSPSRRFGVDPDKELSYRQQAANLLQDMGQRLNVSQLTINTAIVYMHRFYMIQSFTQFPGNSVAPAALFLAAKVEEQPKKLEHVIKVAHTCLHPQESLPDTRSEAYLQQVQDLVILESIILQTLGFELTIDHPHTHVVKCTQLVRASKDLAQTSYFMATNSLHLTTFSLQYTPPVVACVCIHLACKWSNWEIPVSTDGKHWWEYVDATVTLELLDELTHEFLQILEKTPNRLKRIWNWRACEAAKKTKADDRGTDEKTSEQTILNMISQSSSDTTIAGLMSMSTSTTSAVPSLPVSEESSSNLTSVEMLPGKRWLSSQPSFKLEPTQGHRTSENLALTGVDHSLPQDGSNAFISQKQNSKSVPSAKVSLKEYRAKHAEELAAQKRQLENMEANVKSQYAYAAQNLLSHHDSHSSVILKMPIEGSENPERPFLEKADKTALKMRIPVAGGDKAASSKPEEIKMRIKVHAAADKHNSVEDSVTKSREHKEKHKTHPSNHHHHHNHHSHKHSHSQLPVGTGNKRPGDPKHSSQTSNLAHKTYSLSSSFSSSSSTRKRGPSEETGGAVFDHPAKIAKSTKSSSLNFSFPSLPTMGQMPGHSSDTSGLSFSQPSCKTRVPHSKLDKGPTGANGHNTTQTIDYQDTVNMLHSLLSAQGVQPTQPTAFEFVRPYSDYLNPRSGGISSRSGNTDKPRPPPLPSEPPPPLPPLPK
Sequence of CDK9/cyclin T1 (P50750 whole entry): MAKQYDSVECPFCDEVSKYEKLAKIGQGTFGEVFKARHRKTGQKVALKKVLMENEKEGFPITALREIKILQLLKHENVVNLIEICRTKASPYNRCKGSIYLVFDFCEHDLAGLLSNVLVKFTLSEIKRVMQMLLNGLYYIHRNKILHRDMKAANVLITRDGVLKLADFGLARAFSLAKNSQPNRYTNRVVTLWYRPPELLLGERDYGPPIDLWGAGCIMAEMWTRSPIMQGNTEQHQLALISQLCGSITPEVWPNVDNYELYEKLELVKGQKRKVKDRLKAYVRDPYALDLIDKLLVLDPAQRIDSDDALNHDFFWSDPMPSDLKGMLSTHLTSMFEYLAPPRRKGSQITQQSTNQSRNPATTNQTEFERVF
Sequence of Protein cereblon/Cyclin-dependent kinase 9 (Homo sapiens) (P50750 whole entry, looked up): as the sequence (P50750 whole entry) above
Sequence of Protein cereblon/Cyclin-dependent kinase 9 (Homo sapiens) (Q96SW2 whole entry, looked up): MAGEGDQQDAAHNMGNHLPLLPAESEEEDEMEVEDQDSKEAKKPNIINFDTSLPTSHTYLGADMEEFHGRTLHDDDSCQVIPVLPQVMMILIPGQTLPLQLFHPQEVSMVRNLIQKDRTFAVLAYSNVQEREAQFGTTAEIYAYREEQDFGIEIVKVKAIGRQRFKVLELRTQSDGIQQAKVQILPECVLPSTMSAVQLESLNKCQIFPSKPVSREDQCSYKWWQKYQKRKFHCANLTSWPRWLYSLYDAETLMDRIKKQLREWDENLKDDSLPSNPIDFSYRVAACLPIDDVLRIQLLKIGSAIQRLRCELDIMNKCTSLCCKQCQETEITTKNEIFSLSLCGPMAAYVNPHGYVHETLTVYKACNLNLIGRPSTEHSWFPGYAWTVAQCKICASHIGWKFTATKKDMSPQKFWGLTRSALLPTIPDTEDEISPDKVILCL

For O=C(CCC(=O)N1CCN(Cc2ccc(NC(=O)c3n[nH]cc3Nc3ncnc4[nH]ccc34)cc2)CC1)NCCNc1cccc2c1C(=O)N(C1CCC(=O)NC1=O)C2=O (stereo unspecified), the Activity [1] was “Active”, the Activity [2] was “Active” and the Activity [3] was “inactive”. The IC50 (CDK9/cyclin T1) was 14.5 nM, the Activity [4] was “Active” and the Activity (PC-3 [5]) was 50.15%. It also gave an Activity (PC-3 [6]) of 22.13%, an Activity (PC-3 [7]) of 9.23% and an Activity (PC-3 [8]) of 52.76%. The Activity (PC-3 [9]) was 36%, the Activity [10] was “Active” and the Activity [11] was “inactive”. For the same compound, the Activity [12] was “inactive”, the Activity [13] was “Active” and the Activity [14] was “Active”. The Activity [15] was “Active”.
